5 compounds from ChEMBL document CHEMBL1153743, “Pyrrolidinones from the ascomycete fungus Albonectria rigidiuscula” (J Nat Prod, 2009) can be followed below.

The source made the active and inactive calls. The rule behind the calls is not given here. Some results are limits rather than exact numbers.

Type in all cases: functional, cell-based
The subject of test [1] is HeLa. As to the kind of experiment: Cytotoxicity against human HeLa cells after 48 hrs by MTT assay. A digest of the protocol: (§1)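 HeLa cells seeded at 10^4 per well and left to attach overnight. Cells were exposed for 4 h at 37 °C and 5% CO2 to serial dilutions or a single 120 µM level, made from 10 mg/mL DMSO stocks, or to 0.2% DMSO medium. They then grew 48 h in fresh DMEM. MTT (0.5 mg/mL) was added for 3 h in the dark, formazan was dissolved in DMSO, and A540 was read. Run in triplicate; IC50 reported.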
In general terms: Tetrazolium assays rely on reduction of a dye to a coloured formazan, in cell work by metabolically active cells.

For test [2], the system named is MCF7. As to the kind of experiment: Cytotoxicity against human MCF7 cells after 48 hrs by MTT assay. The settings on record: MCF7, 48 h.
In test [3] the test system is HeLa. As to the kind of experiment: Cytotoxicity against human HeLa cells at 120 uM after 48 hrs by MTT assay. A digest of the protocol: as §1
In test [4] the test system is MCF7. Put plainly: Cytotoxicity against human MCF7 cells at 120 uM after 48 hrs by MTT assay.

As to `CN1C(=O)[C@@](C)(O)C(=O)[C@@H]1Cc1ccc2c(c1)CC(C(C)(C)O)O2` (stereo partly drawn), the IC50 with HeLa [1] and with MCF7 [2] was over 120 µM in each case. The outcome in the test on HeLa [3] and with MCF7 [4] was inactive.
As to `CN1C(=O)[C@@](C)(O)[C@@H](O)[C@@H]1Cc1ccc(O)cc1`, the IC50 with HeLa [1] and with MCF7 [2] was 95.6 µM in each case.
For `CN1C(=O)[C@@](C)(O)C(=O)[C@@H]1Cc1ccc(O)cc1`, the IC50 – broadly, the point on the concentration scale where inhibition reaches its midpoint – came to 48.2 µM in the test with HeLa [1] and 100 µM with MCF7 [2].
For `O=c1[nH]cc(F)c(=O)[nH]1` [FLUOROURACIL], in the test with HeLa [1], the IC50 was found to be 10 µM.
Turning to `CN1C(=O)[C@@](C)(O)[C@@H](O)[C@@H]1Cc1ccc2c(c1)CC(C(C)(C)O)O2` (stereo partly drawn), the IC50 in the test with HeLa [1] and in the test on MCF7 [2] was over 120 µM throughout. Besides, the outcome in the test with HeLa [3] and with MCF7 [4] was inactive.
